Compound activity (PubChem BioAssay)
MEKK2mut PB1 HTS = signal of MEK5 binding to mutant human MEKK2 PB1 domain. bead flow cytometry, Alexa488-MEK5 binding to MEKK2 mutant. percent response, % at 10 µM. 290,000 compounds, 0.35% hits. AID 1530; in the data active = percent response above about 24%, passing the limit was not always enough
Dynein cargo inh = blocks dynein driven cargo transport along microtubules; z-score, hits read low; 220,000 compounds, 0.47% hits; AID 1381; 3617.4 mouse cells, GR-EGFP nuclear translocation imaging; test concentration mostly 20 µM; stimulated with dexamethasone, 1 µM; hits give low values;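 active = plate z-score of nuclear minus cytoplasmic receptor signal below a set negative limit, without overly bright fluorescence or cell loss, cut at about -3.5 in these data, passing the limit was not always enough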;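 note: z-score of nuclear minus cytoplasmic ring GR-EGFP intensity difference per well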
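Buffer or medium: tetracycline-free induction medium containing charcoal-stripped FBS / Reagent: dexamethasone agonist, 1.0 µM final, for 30 min / Technique: automated 10x imaging of fixed Hoechst-stained cells / Times: induction 48 h, compound 1 h, agonist 30 min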
MEKK3 PB1 HTS = modulators (inhibitors or enhancers) of MEK5 binding to human MEKK3 PB1 domain; AID 1529; 290,000 compounds, 1.4% hits; binding response (% of control), % at 10 µM; bead-based flow cytometry, Alexa488-MEK5 binding to MEKK3; actives lie on both sides; 0 = blocked by unlabeled MEK5, 100 = vehicle;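 active = binding response more than 3 SD above or below the average of its plate-row segment, actives on both sides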;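 note: Alexa488 bead fluorescence after subtracting the streptavidin-only scavenger bead signal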
B2AR ag = activates human beta-2 adrenergic receptor causing internalization; P07550; Am2.2-beta2AR cells, FAP receptor internalization, flow cytometry; 340,000 compounds, 0.43% hits; response, % (concentration not given with the values);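 active = response above a set limit, near 3 SD of response in nonfluorescent compounds, cut at about 42% in these data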
MEKK2 WT-MEK5 = raises or lowers MEK5 binding to wildtype human MEKK2 PB1 domain; bead flow cytometry, Alexa488-MEK5 binding to MEKK2 WT; actives lie on both sides; binding response (% of control), % at 10 µM; Q9Y2U5; AID 1531; 290,000 compounds, 1.1% hits; in the data active = binding response below about 67% or above about 130%
ATG4B inh = inhibitors of human ATG4B cysteine protease; ATG4B cleavage of LC3-PLA2, NBD-HPC fluorescence, 1 h; AID 504462; inhibition, % at 8.33 µM; 340,000 compounds, 0.51% hits; in the data active = inhibition above about 40%
Target sequence (Q9Y4P1 whole entry, looked up): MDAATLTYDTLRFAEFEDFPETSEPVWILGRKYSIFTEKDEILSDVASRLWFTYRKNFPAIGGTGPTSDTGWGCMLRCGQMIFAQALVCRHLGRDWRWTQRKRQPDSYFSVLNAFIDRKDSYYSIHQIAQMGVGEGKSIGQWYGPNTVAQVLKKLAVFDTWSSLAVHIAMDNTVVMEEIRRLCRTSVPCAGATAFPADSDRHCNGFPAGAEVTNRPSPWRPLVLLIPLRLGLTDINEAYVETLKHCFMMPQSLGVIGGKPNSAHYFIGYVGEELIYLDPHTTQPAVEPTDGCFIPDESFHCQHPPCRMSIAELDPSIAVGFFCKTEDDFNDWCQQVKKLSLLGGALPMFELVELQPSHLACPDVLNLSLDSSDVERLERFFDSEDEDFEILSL
Dynein inh conf = dynein cargo transport inhibition, confirmation. 1,000 compounds, 69% hits. 3617.4 GR-EGFP nuclear translocation imaging, dexamethasone-induced. calls only at 20 µM. shares compounds with Dynein cargo inh;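 active = inhibition of receptor movement into the nucleus at or above a set limit in both runs, with normal cell brightness and cell count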;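 note: dexamethasone at 1 µM final in well for 30 min; nuclear minus cytoplasmic GR-EGFP mean intensity difference in channel 2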
MEKK2wt confirm = raises or lowers MEK5 binding to wildtype human MEKK2, retest | shares compounds with MEKK3 PB1 HTS | bead flow cytometry, Alexa488-MEK5 binding to MEKK2 WT; actives lie on both sides | binding response (% of control), % at 10 µM | 5,900 compounds, 2.4% hits | AID 1892; in the data active = binding response below about 16% or above about 210%; inactive = in between
MEKK2mut-MEK5 = signal of MEK5 binding to mutant human MEKK2, retest | shares compounds with MEKK3 PB1 HTS | bead flow cytometry, Alexa488-MEK5 binding to MEKK2 mutant | percent response, % at 10 µM | 5,900 compounds, 2% hits | AID 1893; in the data active = percent response mostly above about 71%, no sharp cut-off; inactive = mostly below about 38%;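 note: higher means compound restores mutant binding toward wildtype level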
MEKK3-MEK5 inh = MEKK3-MEK5 PB1 inhibition, single concentration confirmation. shares compounds with MEKK3 PB1 HTS. bead flow cytometry, Alexa488-MEK5 binding to MEKK3; hits give low values. binding response (% of control), % at 10 µM. 5,900 compounds, 1.8% hits;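 active = binding response below 72% of control, or above a set upper limit, though filed actives all read lower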;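 note: 100% = DMSO only wells and 0% = binding blocked by excess unlabeled MEK5; lower values mean stronger disruption of MEK5 binding to MEKK3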
B2AR ag CP1 = human beta-2 adrenergic receptor agonism, cherry pick; shares compounds with B2AR ag; Am2.2-beta2AR cells, FAP surface receptor, flow cytometry; hits give low values; percent response (surface receptor), % at 10 µM; 1,100 compounds, 25% hits;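 active = surface receptor percent response at or below 58%, roughly 3 SD from nonfluorescent compounds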
FAP fluor counter = fluorescence artifact in beta-2AR agonist FAP counterscreen; shares compounds with B2AR ag; Am2.2 cells, FAP fluorogen flow cytometry; hits give low values; AID 588765; calls only at 10 µM; 1,100 tested, under 10 active;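 active = percent response below a set limit in fluorescence channel 1 and below 50% in channel 8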
An asterisk follows results filed as active; i = inactive; . = not tested or not shown; + = active, no number; [ ] = another dose, or the depositor's remark. Shown are actives, neighbours in structure and some others; about 2.9% of the full set was active somewhere.

SMILES	MEKK2mut PB1 HTS	Dynein cargo inh	MEKK3 PB1 HTS	B2AR ag	MEKK2 WT-MEK5	ATG4B inh	MEKK2wt confirm	MEKK2mut-MEK5	MEKK3-MEK5 inh	others
O=C1NC(=S)NC(=O)C1C/C=C/c1ccccc1	-34	-0.44	91	0	-7.0*[inhibitor]	-16	96	0	104
COc1c(C)cc(C(=O)C2CCCN(C3CCOCC3)C2)cc1C (stereo unspecified)	5	-0.14	97	58*	103	-2	.	.	.	B2AR ag CP1=125;FAP fluor counter=i
Cc1ccc2[nH]c(C)c(CCNCc3ccco3)c2c1	13	.	103	-3	127	-8	.	.	.
CC(NCc1ccccc1C(F)(F)F)C(O)c1ccccc1 (stereo unspecified)	-2	0.095	91	-2	96	24	.	.	.	B2AR ag CP1=102;FAP fluor counter=i
CNC(C(=O)c1ccccc1)C(OC)c1cccc([N+](=O)[O-])c1 (stereo unspecified)	3	0.46	102	2	100	-7	.	.	.
CC(C)n1c(O)c(C2c3cc(Cl)ccc3Oc3[nH]c(=O)n(C(C)C)c(=O)c32)c(=O)[nH]c1=O (stereo unspecified)	2	-5.3*	106	59*	100	-4	.	.	.	Dynein inh conf=+;B2AR ag CP1=48*;FAP fluor counter=+
COc1ccc2[nH]cc(C3=CCNCC3)c2c1	174*	.	109	.	182*	.	123	-18	98
COc1cc2c(cc1OC)C1C(=O)c3ccc4c(c3OC1CO2)CC(C(C)C)O4 (stereo unspecified)	.	.	.	-6	.	1	.	.	.
CC(=O)c1c(O)n(-c2cccc(Cl)c2)c(=O)[nH]c1=O (tested in a mixture with another compound)	27	-0.03	128*	2	108	-5	104	-4	103
Cc1ccn2nc(S(=O)(=O)Nc3c(F)cccc3F)nc2n1	-2	-0.85	99	1	97	-4	.	.	.
Cc1[nH]c2ccc(OC(F)(F)F)cc2c1CCNCc1cccc([N+](=O)[O-])c1	25*	.	108	9	148*	7	170	45	104
COc1cc(CNCCc2ccc3c(c2)OCO3)cc(OC)c1OC	-13	-0.58	47*[inhibitor]	-4	60	-6	104	-1	103
CC[n+]1c(/C=C/C=C/c2ccc(N(C)C)cc2)sc2ccccc21	12	-3.7*	95	46*	-5.0*	29	.	.	.	Dynein inh conf=+;B2AR ag CP1=105;FAP fluor counter=i
COc1ccc(OC)c(NC2=NCCS2)c1	-1	0.37	100	-8	103	-3	.	.	.
COc1ccc2[nH]cc(CCN=C(N)N)c2c1	-1	-1.2	99	10	104	-9	.	.	.
CC=C(CC)C1(CCC)C(=O)NC(=S)NC1=O	.	.	.	4	.	0	.	.	.
